Source: ChEMBL document CHEMBL1156597, “Structure-activity relationship of kahalalide F synthetic analogues” (J Med Chem, 2008)

Key:
[1] = test system: SK-MEL-28; assay: Cytotoxicity against human SK-MEL-28 cells after 48 hrs by SRB assay; assay type: functional, cell-based; details: Homo sapiens, SK-MEL-28, 48 h; for GI50: read-out: GI50; for CC50: read-out: LC50 (the source's name)
Outline: (§1)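 Cells grown in RPMI 1640 with 10% FBS and penicillin/streptomycin at 37 °C and 5% CO₂, trypsinized, then seeded at 5 × 10³/well. After 18 h drug-free attachment, samples in DMSO/EtOH/PBS (0.5:0.5:99) were added for 48 h continuous exposure. Cells were fixed with cold TCA (1 h, 4 °C) and stained with SRB (10 min). Tris-solubilized stain read at 490 nm. Triplicate wells, mean ± SD; GI₅₀ derived.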

[2] = test system: LoVo; assay: Cytotoxicity against human doxorubicin resistant LoVo cells after 48 hrs by SRB assay; assay type: functional; details: for CC50: read-out: LC50 (the source's name); outline: as §1
[3] = test system: LoVo; assay: Cytotoxicity against human LoVo cells after 48 hrs by SRB assay; assay type: functional; details: for CC50: read-out: LC50 (the source's name)
[4] = Cytotoxicity against human IGROV-ET cells after 48 hrs by SRB assay; assay type: functional; details: for CC50: read-out: LC50 (the source's name); outline: as §1
[5] = test system: PANC-1; assay: Cytotoxicity against human PANC1 cells after 48 hrs by SRB assay; assay type: functional; details: PANC-1, 48 h; for CC50: read-out: LC50 (the source's name); outline: as §1
[6] = test system: HT-29; assay: Cytotoxicity against human HT29 cells after 48 hrs by SRB assay; assay type: functional, cell-based; details: Homo sapiens, HT-29, 48 h; for CC50: read-out: LC50 (the source's name); outline: as §1
[7] = test system: A549; assay: Cytotoxicity against human A549 cells after 48 hrs by SRB assay; assay type: functional, cell-based; details: Homo sapiens, A549, 48 h; outline: as §1
[8] = test system: SK-BR-3; assay: Cytotoxicity against human SKBR3 cells after 48 hrs by SRB assay; assay type: functional; details: SK-BR-3, 48 h; for GI50: read-out: GI50; for CC50: read-out: LC50 (the source's name); outline: as §1
[9] = test system: HeLa; assay: Cytotoxicity against human HeLa cells after 48 hrs by SRB assay; assay type: functional; details: for CC50: read-out: LC50 (the source's name); outline: as §1
[10] = test system: K562; assay: Cytotoxicity against human K562 cells after 48 hrs by SRB assay; assay type: functional; details: K562, 48 h; for CC50: read-out: LC50 (the source's name); outline: as §1
[11] = test system: DU-145; assay: Cytotoxicity against human DU145 cells after 48 hrs by SRB assay; assay type: functional, cell-based; details: Homo sapiens, DU-145, 48 h; for CC50: read-out: LC50 (the source's name); outline: as §1
[12] = Cytotoxicity against human IGROV cells after 48 hrs by SRB assay; assay type: functional; details: for CC50: read-out: LC50 (the source's name); outline: as §1
[13] = Cytotoxicity against human HeLa-APL cells after 48 hrs by SRB assay; assay type: functional; outline: as §1

| Compound | TGI [1] | GI50 [1] | CC50 [1] | CC50 [2] | GI50 [3] | TGI [3] | CC50 [3] | CC50 [4] | CC50 [5] | CC50 [6] | LC50 [7] | GI50 ([7]; read-out: GI50) | CC50 [9] | CC50 [10] | GI50 ([11]; read-out: GI50) | CC50 [11] | CC50 [12] | LC50 (concentration giving 50% net cell kill) [13] | GI50 [5] | TGI [5] | also measured |
| --- | --- | --- | --- | --- | --- | --- | --- | --- | --- | --- | --- | --- | --- | --- | --- | --- | --- | --- | --- | --- | --- |
| C/C=C1\NC(=O)[C@@H]2Cc3ccccc3CN2C(=O)[C@@H](C(C)C)NC(=O)[C@@H]([C@H](C)CC)NC(=O)[C@H](NC(=O)[C@H](NC(=O)[C@H](CCCN)NC(=O)[C@H]2CCCN2C(=O)[C@H](NC(=O)[C@@H](NC(=O)[C@@H](NC(=O)[C@H](NC(=O)CC[C@@H](C)CC)C(C)C)[C@@H](C)O)C(C)C)C(C)C)[C@H](C)CC)[C@H](C)OC(=O)[C@H](C(C)C)NC1=O | 1930 nM | 1620 nM | 2090 nM | 1820 nM | 2820 nM | 2910 nM | 3030 nM | 572 nM | 2010 nM | 726 nM | 1200 nM | 1750 nM | 1140 nM | 2680 nM | 4160 nM | 1930 nM | 7450 nM | 1190 nM | – | – | GI50 [2]: 718 nM; TGI [2]: 1250 nM; TGI [7]: 1440 nM; TGI [8]: 1900 nM; GI50 [8]: 2300 nM; CC50 [8]: 296 nM; GI50 [10]: 4890 nM; TGI [10]: 4260 nM; TGI [11]: 3830 nM |
| C/C=C1\NC(=O)[C@H](Cc2ccccc2)NC(=O)[C@@H](C(C)C)NC(=O)[C@@H]([C@H](C)CC)NC(=O)[C@H](NC(=O)[C@H](NC(=O)[C@H](CCCN)NC(=O)[C@H]2CCCN2C(=O)[C@H](NC(=O)[C@@H](NC(=O)[C@H](CCC(N)=O)NC(=O)[C@H](NC(=O)CCCC(C)C)C(C)C)C(C)C)C(C)C)[C@H](C)CC)[C@H](C)OC(=O)[C@H](C(C)C)NC1=O | 1170 nM | 1170 nM | 1170 nM | 348 nM | 258 nM | 325 nM | 357 nM | 561 nM | 1740 nM | 436 nM | 1140 nM | 1140 nM | 946 nM | 1900 nM | 913 nM | 913 nM | 456 nM | 955 nM | 1740 nM | 1740 nM | GI50 [4]: 575 nM; GI50 ([4]; read-out: GI50): 477 nM; GI50 [6]: 448 nM; TGI [6]: 455 nM; TGI [7]: 1140 nM; TGI [8]: 173 nM; GI50 [8]: 151 nM; CC50 [8]: 300 nM; GI50 [10]: 1900 nM; TGI [10]: 1900 nM; GI50 [11]: 913 nM; GI50 [12]: 406 nM; GI50 ([12]; read-out: GI50): 357 nM |
| C/C=C1\NC(=O)[C@H](Cc2ccccc2)NC(=O)[C@@H](C(C)C)NC(=O)[C@@H]([C@H](C)CC)NC(=O)[C@H](NC(=O)[C@H](NC(=O)[C@H](CCCN)NC(=O)[C@H]2CCCN2C(=O)[C@H](NC(=O)[C@@H](NC(=O)[C@@H](NC(=O)[C@@H](CCC(N)=O)NC(=O)CCCC(C)C)[C@@H](C)O)C(C)C)C(C)C)[C@H](C)CC)[C@H](C)OC(=O)[C@H](C(C)C)NC1=O | 1280 nM | 1340 nM | 1230 nM | 1670 nM | 1460 nM | 1800 nM | 2220 nM | 653 nM | 361 nM | 2870 nM | 664 nM | 234 nM | 915 nM | 2790 nM | 1460 nM | 1320 nM | 743 nM | 1800 nM | 168 nM | 222 nM | GI50 [2]: 610 nM; TGI [2]: 1080 nM; GI50 [4]: 947 nM; GI50 ([4]; read-out: GI50): 1330 nM; GI50 [6]: 2300 nM; TGI [6]: 2560 nM; GI50 [7]: 350 nM; GI50 [9]: 452 nM; TGI [9]: 649 nM; TGI [11]: 1390 nM; GI50 [13]: 2420 nM; TGI [13]: 3200 nM |
| C/C=C1\NC(=O)[C@H](Cc2ccccc2)NC(=O)[C@@H](C(C)C)NC(=O)[C@@H]([C@H](C)CC)NC(=O)[C@H](NC(=O)[C@H](NC(=O)[C@H](CCCN)NC(=O)[C@H]2CCCN2C(=O)[C@H](NC(=O)[C@@H](NC(=O)[C@@H](NC(=O)[C@H](NC(=O)CC[C@@H](C)[C@H]2CC[C@H]3[C@@H]4CC[C@@H]5C[C@H](O)CC[C@]5(C)[C@H]4CC[C@]23C)C(C)C)[C@@H](C)O)C(C)C)C(C)C)[C@H](C)CC)[C@H](C)OC(=O)[C@H](C(C)C)NC1=O | – | – | 3870 nM | 9860 nM | 14900 nM | 16900 nM | 9830 nM | 2280 nM | 5520 nM | 10300 nM | 3580 nM | – | 3130 nM | 8320 nM | 5100 nM | 3310 nM | 2710 nM | 3580 nM | 4350 nM | 9720 nM | TGI [4]: 5580 nM; GI50 ([4]; read-out: GI50): 4400 nM; GI50 [9]: 740 nM; TGI [9]: 5420 nM; TGI [11]: 6000 nM |
| CC[C@@H](C)[C@@H](NC(=O)[C@H](CCCN)NC(=O)[C@H]1CCCN1C(=O)[C@H](NC(=O)[C@@H](NC(=O)[C@@H](NC(=O)[C@H](NC(=O)CCCC(C)C)C(C)C)[C@@H](C)O)C(C)C)C(C)C)C(=O)N[C@H]1C(=O)N[C@H]([C@H](C)CC)C(=O)N[C@H](C(C)C)C(=O)N[C@@H](Cc2ccccc2)C(=O)N[C@H](CC)C(=O)N[C@@H](C(C)C)C(=O)O[C@H]1C | 3360 nM | 3100 nM | 1980 nM | 2280 nM | 2630 nM | 2740 nM | 2830 nM | 748 nM | 2830 nM | 3210 nM | 1830 nM | 3230 nM | 1600 nM | 2730 nM | 3260 nM | 1700 nM | 963 nM | 1840 nM | 4090 nM | 4980 nM | GI50 [2]: 1760 nM; TGI [2]: 2000 nM; GI50 [6]: 3660 nM; TGI [6]: 3410 nM; TGI [7]: 3020 nM; TGI [11]: 3040 nM |
| C/C=C1\NC(=O)[C@H](Cc2ccccc2)NC(=O)[C@@H](C(C)C)NC(=O)[C@@H]([C@H](C)CC)NC(=O)[C@H](NC(=O)[C@H](NC(=O)[C@H](CCCN)NC(=O)[C@H]2CCCN2C(=O)[C@H](NC(=O)[C@@H](NC(=O)[C@@H](NC(=O)[C@@H](CCC(=O)O)NC(=O)CCCC(C)C)[C@@H](C)O)C(C)C)C(C)C)[C@H](C)CC)[C@H](C)OC(=O)[C@H](C(C)C)NC1=O | 3750 nM | 3730 nM | 1950 nM | 2430 nM | 1950 nM | 2200 nM | 2490 nM | 705 nM | 2770 nM | 3010 nM | 1800 nM | 3250 nM | 1570 nM | 3040 nM | 2840 nM | 1660 nM | 844 nM | 1800 nM | 5310 nM | 4880 nM | GI50 [2]: 2030 nM; TGI [2]: 2220 nM; GI50 [4]: 969 nM; GI50 ([4]; read-out: GI50): 1310 nM; GI50 [6]: 2910 nM; TGI [6]: 2960 nM; TGI [7]: 2960 nM; GI50 [9]: 2940 nM; TGI [9]: 2720 nM; TGI [11]: 3010 nM; GI50 [13]: 2910 nM; TGI [13]: 3570 nM |
| C/C=C1\NC(=O)[C@H](Cc2ccccc2)NC(=O)[C@@H](C(C)C)NC(=O)[C@@H]([C@H](C)CC)NC(=O)[C@H](NC(=O)[C@H](NC(=O)[C@H](CCCN)NC(=O)[C@H]2CCCN2C(=O)[C@H](NC(=O)[C@@H](NC(=O)[C@@H](NC(=O)[C@H](N)C(C)C)[C@@H](C)O)C(C)C)C(C)C)[C@H](C)CC)[C@H](C)OC(=O)[C@H](C(C)C)NC1=O | – | – | 4140 nM | 5470 nM | 9460 nM | 9360 nM | 5450 nM | 1260 nM | 3060 nM | 5680 nM | 1980 nM | – | 1740 nM | 4610 nM | – | 1840 nM | 1500 nM | 1990 nM | 5490 nM | 5390 nM | TGI [4]: 3100 nM; GI50 ([4]; read-out: GI50): 4010 nM |
